Series [1] relates to Staphylococcus aureus. Briefly: Antimicrobial activity against methicillin-susceptible Staphylococcus aureus after 16 to 18 hrs by agar dilution method. The class given is functional. (In general: In agar dilution the substance is mixed into plates at graded concentrations.)
Series [2] relates to Staphylococcus aureus. Briefly: Antimicrobial activity against methicillin-resistant Staphylococcus aureus 05-2 infected in iv dosed KunMing SPF mouse. The class given is functional. Put shortly:
(§1)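 Mice given a lethal systemic infection by intraperitoneal injection of the MLD inoculum of MRSA 05-2. Compound dosed orally or by i.v. injection in 0.9% NaCl immediately and 4 h post-infection. ED50 (dose curing 50% of infected mice) calculated by the Bliss method on day 7 post-infection, with 95% confidence ranges.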

For series [3], the system named is Streptococcus pneumoniae. The experiment in a line: Antimicrobial activity against sStreptococcus pneumoniae after 16 to 18 hrs by agar dilution method. The class given is functional.
Series [4] has as its system Enterococcus faecalis. Briefly: Antimicrobial activity against Enterococcus faecalis after 16 to 18 hrs by agar dilution method. The class given is functional.
The test system of series [5] is Staphylococcus aureus. The experiment in a line: Antimicrobial activity against methicillin-resistant Staphylococcus aureus 05-2 infected in sc dosed KunMing SPF mouse. The class given is functional.
Series [6] concerns Staphylococcus aureus. The experiment in a line: Antimicrobial activity against Staphylococcus aureus ATCC 29213 after 16 to 18 hrs by agar dilution method. In kind it is functional.
Series [7] in a line: Cmax in Sprague-Dawley rat at 50 mg/kg, po. The class given is ADME, organism-based. Also noted: dose 50 mg/kg, route oral. To be noted: in vivo. A digest of the protocol: (§2)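 Single dose given orally (10 or 50 mg/kg) or intravenously (10 mg/kg). Serial 300 µL blood samples were taken from the retrobulbar vein. Plasma was quantified by LC-MS. Parameters came from mean plasma concentration by non-compartmental analysis. F is absolute oral bioavailability, assuming linear pharmacokinetics.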

Series [8] in a line: Elimination half life in Sprague-Dawley rat at 10 mg/kg, iv. The class given is ADME, organism-based. Also on record: dose 10 mg/kg, route intravenous. The settings on record: in vivo, read-out: beta t1/2 (converted). Put shortly:
as §2

Series [9] in a line: Cmax in Sprague-Dawley rat at 10 mg/kg, po. Also on record: dose 10 mg/kg, route oral. The settings on record: in vivo. The class given is ADME, organism-based. A digest of the protocol:
as §2

Series [10] in a line: AUC (0 to infinity) in Sprague-Dawley rat at 10 mg/kg, iv. The class given is ADME, organism-based. Also on record: time infinity, dose 10 mg/kg, route intravenous. To be noted: plasma. A digest of the protocol:
as §2

Series [11] is described as follows: Tmax in Sprague-Dawley rat at 50 mg/kg, po. The class given is ADME, organism-based. Also on record: dose 50 mg/kg, route oral. The settings on record: in vivo. A digest of the protocol: as §2
The nature of series [12]: Elimination half life in Sprague-Dawley rat at 10 mg/kg, po. The class given is ADME, organism-based. Also noted: dose 10 mg/kg, route oral. To be noted: in vivo, read-out: beta t1/2 (converted). A digest of the protocol:
as §2

The nature of series [13]: Clearance in Sprague-Dawley rat at 10 mg/kg, iv. The class given is ADME, organism-based. Also on record: dose 10 mg/kg, route intravenous. To be noted: in vivo. A digest of the protocol:
as §2

Series [14] deals with Rattus norvegicus. Briefly: (§3) AUC (0 to infinity) in Sprague-Dawley rat at 50 mg/kg, po. The class given is ADME, organism-based, Plasma. Also on record: time infinity, dose 50 mg/kg, route oral. To be noted: in vivo. Put shortly:
as §2

Series [15] in a line: Tmax in Sprague-Dawley rat at 10 mg/kg, po. In kind it is ADME, organism-based. Also noted: dose 10 mg/kg, route oral. The settings on record: in vivo. Put shortly: as §2
The nature of series [16]: Elimination half life in Sprague-Dawley rat at 50 mg/kg, po. Also noted: dose 50 mg/kg, route oral. To be noted: in vivo, read-out: beta t1/2 (converted). The class given is ADME, organism-based. A digest of the protocol:
as §2

A short description of series [17]: Oral bioavailability in Sprague-Dawley rat at 10 mg/kg. The settings on record: in vivo. In kind it is ADME, organism-based. A digest of the protocol: as §2
For series [18], the system named is Rattus norvegicus. Briefly: (§4) AUC (0 to infinity) in Sprague-Dawley rat at 10 mg/kg, po. In kind it is ADME, organism-based, Plasma. Also on record: time infinity, dose 10 mg/kg, route oral. The settings on record: in vivo. Put shortly:
as §2

For series [19], the system named is Staphylococcus aureus. Briefly: Antimicrobial activity against methicillin-resistant Staphylococcus aureus after 16 to 18 hrs by agar dilution method. In kind it is functional.
Series [20] is described as follows: Clearance in Sprague-Dawley rat at 10 mg/kg, po. In kind it is ADME, organism-based. Also on record: dose 10 mg/kg, route oral. To be noted: in vivo. A digest of the protocol: as §2
In series [21] the test system is Staphylococcus aureus. Briefly: Antimicrobial activity against methicillin-resistant Staphylococcus aureus 05-2 infected in po dosed KunMing SPF mouse. In kind it is functional. A digest of the protocol:
as §1

A short description of series [22]: as §3. Also noted: time infinity, dose 50 mg/kg, route oral. In kind it is ADME, organism-based, Plasma. To be noted: Sprague-Dawley, plasma. A digest of the protocol:
as §2

Series [23] can be described thus: Clearance in Sprague-Dawley rat at 50 mg/kg, po. In kind it is ADME, organism-based. Also noted: dose 50 mg/kg, route oral. The settings on record: in vivo. Put shortly: as §2
Series [24] is described as follows: as §4. In kind it is ADME, organism-based, Plasma. Also on record: time infinity, dose 10 mg/kg, route oral. To be noted: Sprague-Dawley, plasma. Put shortly:
as §2

Structures are written as SMILES. ≈ marks a conversion by molar mass, not a printed value.

As usually defined, the MIC is the smallest concentration in the dilution series that meets the test's criterion for growth inhibition. Read a low MIC as inhibition by little substance. The ED50 is the dose at which the effect has come halfway, by size or by number of responders. Low values mean greater potency, high ones weaker potency. `CN[C@H](CC(C)C)C(=O)N[C@H]1C(=O)N[C@@H](CC(N)=O)C(=O)N[C@H]2C(=O)N[C@H]3C(=O)N[C@H](C(=O)N[C@H](C(=O)O)c4cc(O)cc(O)c4-c4cc3ccc4O)[C@H](O)c3ccc(c(Cl)c3)Oc3cc2cc(c3O[C@@H]2O[C@H](CO)[C@@H](O)[C@H](O)[C@H]2O[C@H]2C[C@](C)(N)[C@H](O)[C@H](C)O2)Oc2ccc(cc2Cl)[C@H]1O` [VANCOMYCIN]: the MIC worked out at 0.125 µg/mL (≈ 0.0863 µM) in series [1], 1 µg/mL (≈ 0.69 µM) in series [3], 1 µg/mL (≈ 0.69 µM) in [4] and 0.125 µg/mL (≈ 0.0863 µM) in [6]. The figures for the ED50 in series [2] and in [5] were 6.54 mg/kg and 6 mg/kg, respectively.
The term Cmax denotes the maximum level reached in the sampled fluid or tissue. Usually AUC(0-inf) stands for the area under the concentration-time curve extrapolated to infinity. Read a low AUC(0-inf) as low exposure. Usually Tmax stands for the time from dosing to the highest level. For orientation: clearance means a measure of how efficiently the substance is removed, as volume per time. High values mean a high capacity for elimination, low ones a low capacity for elimination. As usually defined, the AUC is concentration integrated over time. The low end stands for less exposure, the high end for more exposure. Consider `O=C1O[C@@H](Cn2ccnn2)CN1c1ccc(N2CCN(Cc3ccc([N+](=O)[O-])o3)CC2)c(F)c1`, for which the Cmax in series [7] was 16900 ng/mL; in series [9] it was 5440 ng/mL. In addition, the minimum inhibitory concentration (MIC) in [1] stood at 0.06 µg/mL (≈ 0.127 µM); in series [3] it was 0.03 µg/mL (≈ 0.0636 µM); in series [4], 0.25 µg/mL (≈ 0.53 µM); in [6], 0.06 µg/mL (≈ 0.127 µM); in series [19] it was 0.06 µg/mL (≈ 0.127 µM). For the same compound, the half-life in series [8] is 70.8 min; in series [12], 90.6 min; in series [16], 99.6 min. This compound had an area under the curve AUC(0-inf) in series [10] of 18900 ng·h/mL. Besides, the Tmax stood at 30 min in [11] and 15 min in series [15]. Besides, the clearance in series [13] is 16.2 mL/min/kg. The values for the AUC in series [14] and in series [18] were 139 µg·h/mL and 19.4 µg·h/mL, respectively. Moreover, in [17], the bioavailability was found to be 103%.
For orientation: CL/F means the apparent clearance, not corrected for the fraction that reaches the circulation. On to `Nc1ccc(CN2CCN(c3ccc(N4C[C@H](Cn5ccnn5)OC4=O)cc3F)CC2)cc1`, for which the figures for the Cmax in [7] and in series [9] were 2320 ng/mL and 1200 ng/mL, respectively. The MIC in series [1] was 0.06 µg/mL (≈ 0.133 µM); in series [3], 0.5 µg/mL (≈ 1.11 µM); in series [4], 0.25 µg/mL (≈ 0.554 µM); in series [6], 0.125 µg/mL (≈ 0.277 µM); in series [19] it was 0.5 µg/mL (≈ 1.11 µM). For the same compound, the CL/F in [20] amounted to 54.4 mL/min/kg; in series [23], 49 mL/min/kg. The ED50 in series [2] amounted to 6.73 mg/kg; in [21] it was 14.5 mg/kg. The results for the half-life in series [8], in series [12] and in [16] were 211 min, 204 min and 280 min, respectively. The AUC(0-inf) in [10] amounted to 7080 ng·h/mL; in [22], 18100 ng·h/mL; in series [24], 3100 ng·h/mL. Moreover, the Tmax in series [11] was 60 min; in series [15], 45 min. In series [13], this compound registered a clearance of 23.9 mL/min/kg. The bioavailability in [17] was 43.8%.

For the origin of these results see ChEMBL document CHEMBL1151774, “Synthesis and biological evaluation of new N-linked 5-triazolylmethyl oxazolidinones” (Eur J Med Chem, 2008).
